In ChEMBL document CHEMBL1125714, “Novel class of amino acid antagonists at non-N-methyl-D-aspartic acid excitatory amino acid receptors. Synthesis, in vitro and in vivo pharmacology, and neuroprotection” (J Med Chem, 1991):
pIC50: −log10 of the molar value. Several values for one entry are separate records, joined by “and”; a condition that tells them apart may be missing. Identical values can stand only once.

Experiments:
[1] = species: Rattus norvegicus; assay: Neuroprotective effect evaluated for excitatory amino acid receptor antagonism with the concentration at 1 uL in the corpus striatum of 9 rats with glutamic acid decarboxylase as the marker enzyme.; assay type: functional
Summary of the method: (§1)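 […]-anaesthetised rats (4 mL/kg ip), stereotaxic cannula into corpus striatum; 1 µL infused containing kainate (10 nmol), quinolinic acid (300 nmol) or AMPA (100 nmol), with or without co-infused antagonist. After 3-day recovery, striata were homogenised in 50 mM Tris-HCl pH 7.4 with 0.2% Triton X-100 and spun 10000g for 10 min. Choline acetyltransferase or glutamic acid decarboxylase activity was reported as % remaining versus non-lesioned striatum.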

[2] = species: Rattus norvegicus; assay: Neuroprotective effect evaluated for excitatory amino acid receptor antagonism with the concentration at 1 uL in the corpus striatum of 9 rats with choline acetyltransferase as the marker enzyme.; assay type: functional; summary of the method: as §1
[3] = target: Glutamate receptor ionotropic AMPA (Homo sapiens, UniProt P42261+P42262+P42263+P48058); assay: Inhibition of the binding of radioligand [3H]AMPA in the presence at low-affinity AMPA receptor sites.; assay type: protein-complex assay
[4] = Inhibition of the binding of radioligand [3H]AMPA in the presence of the compound. at Non N-methyl-D-aspartate glutamate receptor
Summary of the method: (§2)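 Rat brain membrane [3H]AMPA binding run with 100 mM isothiocyanate present, so both high- and low-affinity AMPA sites are detected. Competitors were tested over concentration ranges of 1–1000 μM, and the IC50 was calculated from displacement data.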

[5] = species: Rattus norvegicus; assay: Neuroprotective effect evaluated for excitatory amino acid receptor antagonism with the concentration at 1 uL in the corpus striatum of 3 rats with glutamic acid decarboxylase as the marker enzyme.; assay type: functional
Summary of the method: (§3)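 Rat corpus striatum, stereotaxic infusion under […] anaesthesia (4 mL/kg ip). 1 μL solution held KAIN 10 nmol, quinolinic acid 300 nmol or AMPA 100 nmol, with or without antagonist 150 nmol. After 3 days recovery, striatum was homogenized in Tris-HCl/Triton X-100 and spun at 10000g. Choline acetyltransferase and glutamic acid decarboxylase activities were read as percent of non-lesioned tissue.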

[6] = species: Rattus norvegicus; assay: Neuroprotective effect evaluated for excitatory amino acid receptor antagonism with the concentration at 1 uL in the corpus striatum of 3 rats with choline acetyltransferase as the marker enzyme.; assay type: functional; summary of the method: as §3
[7] = species: Rattus norvegicus; assay: Neuroprotective effect evaluated for excitatory amino acid receptor antagonism with the concentration at 1 uL in the corpus striatum of 5 rats with choline acetyltransferase as the marker enzyme.; assay type: functional; summary of the method: as §1
[8] = species: Rattus norvegicus; assay: Neuroprotective effect evaluated for excitatory amino acid receptor antagonism with the concentration at 1 uL in the corpus striatum of 5 rats with glutamic acid decarboxylase as the marker enzyme.; assay type: functional; summary of the method: as §1
[9] = species: Rattus norvegicus; assay: Neuroprotective effect evaluated for excitatory amino acid receptor antagonism with the concentration at 1 uL in the corpus striatum of 7 rats with choline acetyltransferase as the marker enzyme.; assay type: functional; summary of the method: as §1
[10] = species: Rattus norvegicus; assay: Neuroprotective effect evaluated for excitatory amino acid receptor antagonism with the concentration at 1 uL in the corpus striatum of 7 rats with glutamic acid decarboxylase as the marker enzyme.; assay type: functional; summary of the method: as §1
[11] = species: Rattus norvegicus; assay: Neuroprotective effect evaluated for excitatory amino acid receptor antagonism with the concentration at 1 uL in the corpus striatum of 14 rats with glutamic acid decarboxylase as the marker enzyme.; assay type: functional; summary of the method: as §1
[12] = species: Rattus norvegicus; assay: Neuroprotective effect evaluated for excitatory amino acid receptor antagonism with the concentration at 1 uL in the corpus striatum of 14 rats with choline acetyltransferase as the marker enzyme.; assay type: functional; set-up: concentration or dose not given beside the values; summary of the method: as §1
[13] = Inhibition of the binding of radioligand [3H]AMPA in the presence at Non N-methyl-D-aspartate glutamate receptor; summary of the method: as §2

Work on `Cc1onc(O)c1CC(N)C(=O)O.Cc1onc(O)c1Cn1oc(C)c(CC(N)C(=O)O)c1=O` (stereo unspecified) yielded an Enzyme activity [1] of 39% and an Enzyme activity [2] of 53%.
For `Cc1onc(O)c1Cn1oc(C)c(CC(N)C(=O)O)c1=O` (stereo unspecified), the pIC50 [3] was 3.47 and the pIC50 [4] was 4.54.
With `Cc1onc(OCC(=O)O)c1CC(N)C(=O)O.O=C(O)c1cccnc1C(=O)O` (stereo unspecified) the Enzyme activity [5] was 64% and the Enzyme activity [6] was 52%.
`Cc1onc(O)c1Cn1oc(C)c(CC(N)C(=O)O)c1=O.O=C(O)c1cccnc1C(=O)O` (stereo unspecified) gave an Enzyme activity [7] of 50% and an Enzyme activity [8] of 49%.
`Cc1onc(O)c1CC(N)C(=O)O.O=C(O)C1CN(CCCP(=O)(O)O)CCN1` (stereo unspecified) showed an Enzyme activity [9] of 55% and an Enzyme activity [10] of 50%.
Compound `Cc1onc(O)c1CC(N)C(=O)O.Cc1onc(OCC(=O)O)c1CC(N)C(=O)O` (stereo unspecified) has an Enzyme activity [11] of 62% and an Enzyme activity [12] of 68%.
For `O=C(O)C1CN(CCCP(=O)(O)O)CCN1.O=C(O)c1cccnc1C(=O)O` (stereo unspecified), the Enzyme activity [7] was 98% and the Enzyme activity [8] was 99%.
For `Cc1onc(OCC(=O)O)c1CC(N)C(=O)O` (stereo unspecified), the pIC50 [3] was 4.01 and the pIC50 [13] was 4.05.
For `Cc1onc(O)c1CC(N)C(=O)O` [(R,S)-AMPA], the Enzyme activity [12] was 53% and 40%.
Compound `C=C(C)[C@H]1CN[C@H](C(=O)O)[C@H]1CC(=O)O` [KAINIC ACID] has an Enzyme activity [9] of 34% and an Enzyme activity [10] of 44%.
Work on `O=C(O)c1cccnc1C(=O)O` [QUINOLINIC ACID] yielded an Enzyme activity [11] of 53% and an Enzyme activity [12] of 61%.
